Laboratory results as given in PubChem BioAssay AID624268 (The Scripps Research Institute Molecular Screening Center, 2012).
In all, about 360,000 compounds went through this assay and about 1,500 (0.42%) were called active.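 How the source made its calls: active means inhibition above a per-plate cutoff of the control wells' mean inhibition plus 3 SD (cut at about 5.5% in these data); inactive means the rest.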 The entries come from a sample that favours actives as a whole.

What follows are compounds tested on methionyl-tRNA synthetase (Trypanosoma brucei brucei) (assay: T. brucei MetRS inhibitors, primary screen, biochemical, luminescence (AID 624268;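 further: 0% = DMSO wells median and 100% = median of wells with control inhibitor compound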)). Conditions: purified T. brucei MetRS, ATP depletion, Kinase-Glo luminescence; at 11.9 µM; active compounds read high.
Outline: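 Dosing: 11.9 µM single point; system: parasite MetRS enzyme; technique: luminescence of leftover ATP; times: 15 min enzyme-compound preincubation, 2 h reaction, 10 min detection, 25 °C; replicates: each compound tested once; read-out basis: percent inhibition relative to median high and low control wells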
In the case of `O=C(NCc1cccnc1)Nc1cccc(NC(=O)NCc2cccnc2)c1F`, the inhibition was -1.05% (inactive).
For `Cc1c(CN2CCC(CO)(CCOc3ccccc3)CC2)[nH]c2ccc(Cl)cc12`, the inhibition was 8.27% (active).
`O=C(O)c1cc2c(cc1NC(=O)c1c(F)cccc1Cl)OCCCO2` was tested, and the inhibition was 0.17% (inactive).
For `NCCCCCC(=O)N/N=C/c1ccc2nccnc2c1`, the inhibition was -0.25% (inactive).
For `O=C(NNC(=O)c1ccc(-n2cncn2)c([N+](=O)[O-])c1)c1ccccc1`, the inhibition was 17.1% (active).
`O=CN1CCN(C2CC(=O)N(c3ccc4c(c3)OCO4)C2=O)CC1` (stereo unspecified) was tested, and the inhibition was -2.06% (inactive).
In the case of `CSc1ccc(S(=O)(=O)NCc2ccc(Cl)cc2)cc1`, the inhibition was -1.21% (inactive).
`CN(CC(=O)NCCc1ccc(S(N)(=O)=O)cc1)CC(=O)Nc1ccc(Cl)cc1` was tested, and the inhibition was -0.04% (inactive).
In the case of `CCCCCn1nnnc1-c1nc2cc3ccccc3cc2[nH]c1=O`, the inhibition was 34.6% (active).
For `Cc1cc(C)cc(NC(=O)N(C)Cc2ccccc2)c1`, the inhibition was 6.26% (active).
For `OC(c1cc(Cl)cc(Cl)c1)c1ncc(-c2ccccc2C(F)(F)F)[nH]1` (stereo unspecified), the inhibition was 58% (active).
`O=C(/C(=N\O)n1cncn1)c1ccc(Br)cc1Br` was tested, and the inhibition was 17.9% (active).
With `O=C(ON=C1CCN(S(=O)(=O)c2ccccc2)CC1)c1ccc(Cl)cc1` the inhibition was -0.24% (inactive).
In the case of `COc1ccc(S(=O)(=O)c2c[nH]c(=S)[nH]c2=O)cc1Cl`, the inhibition was -0.79% (inactive).
For `Cc1ccc(C)c(N2C(=O)CS/C2=N\NC(=O)c2ccccc2Cl)c1`, the inhibition was -0.16% (inactive).
In the case of `COc1cccc(C(CC(=O)NCCN2CCOCC2)NS(=O)(=O)c2ccc(C)cc2)c1OC` (stereo unspecified), the inhibition was -0.3% (inactive).
For `O=C1CSc2ccc(C(=O)NCc3ccccn3)cc2N1`, the inhibition was -0.41% (inactive).
`O=C(Nc1cccc(Cl)c1)Nc1ccccc1NS(=O)(=O)c1cccs1` was tested, and the inhibition was -0.14% (inactive).
In the case of `Cc1ccccc1OCC(=O)NNC(=O)c1cc(S(=O)(=O)N(C)C)ccc1N1CCCC1`, the inhibition was -0.26% (inactive).
With `Cc1ccc(C)c2[nH]c(=O)c(CCNC(=O)CC(C)C)cc12` the inhibition was 0.44% (inactive).
`O=C(CCCOc1ccc(Cl)cc1Cl)NNC(=O)C1CCC1` was tested, and the inhibition was 1.44% (inactive).
With `Cn1c(N)c(C(=O)COC(=O)c2cccc(S(=O)(=O)N3CCOCC3)c2)c(=O)n(C)c1=O` the inhibition was 0.03% (inactive).
With `CN(C(=O)CSc1nnc(Nc2ccccc2)s1)C1CCS(=O)(=O)C1` (stereo unspecified) the inhibition was 6.74% (active).
For `COc1ccccc1C(=O)N(Cc1ccc(C)o1)C1CCS(=O)(=O)C1` (stereo unspecified), the inhibition was -0.11% (inactive).
For `CCO[C@H]1OC(C(=O)Nc2ccccc2)=C[C@@H](C2CC2)[C@@H]1CCCO`, the inhibition was -0.28% (inactive).
With `Cc1ccc(NN=C2C(=O)OC(C)(C)OC2=O)c(C)c1` the inhibition was 0.27% (inactive).
In the case of `CC(C)OCCCNc1ncnc2c1[nH]c1ccc(F)cc12`, the inhibition was 85.6% (active).
`O=C(NCCc1ccc(C(F)(F)F)cc1)c1ccc2c(c1)OCO2` was tested, and the inhibition was -0.15% (inactive).
For `CC(C)(C)c1ccc(S(=O)(=O)NC(=O)C2(C)CCN2C(=O)CC2CC2)cc1` (stereo unspecified), the inhibition was -0.1% (inactive).
For `C=CCSc1nsc(NC(=O)Nc2cccc(C(C)=O)c2)n1`, the inhibition was -1.33% (inactive).
`Cc1ccc2[nH]c(=O)c(CN3CCCCC3)c(-c3ccccc3)c2c1` was tested, and the inhibition was 2.15% (inactive).
For `N#CCc1c[nH]c2ccc([N+](=O)[O-])cc12`, the inhibition was -0.24% (inactive).
In the case of `COc1ccc(S(=O)(=O)N2CCOC2CNC(=O)C(=O)NCc2ccncc2)cc1C` (stereo unspecified), the inhibition was -0.16% (inactive).
With `c1ccc2cc3[nH]c(CN4CCCCC4)nc3cc2c1` the inhibition was 7.35% (active).
With `O=C(COc1ccccc1F)NNC(=O)c1ccc(N2CCCCC2)c([N+](=O)[O-])c1` the inhibition was -0.55% (inactive).
`NC1=NC(=O)S/C1=C\c1ccc(O)cc1` was tested, and the inhibition was 22.9% (active).
For `COc1cccc(NC(=O)CN(C)C(=O)c2cc(C3CC3)nn2-c2ccccc2)c1`, the inhibition was -0.11% (inactive).
`CC1(C(=O)NS(=O)(=O)c2cccc(OC(F)F)c2)CCN1C(=O)C1CC1` (stereo unspecified) was tested, and the inhibition was -0.2% (inactive).
`S=c1[nH]nc(CSCc2ccc(Cl)cc2Cl)n1-c1ccccc1` was tested, and the inhibition was 6.2% (active).
`Cc1ccc(C(=O)Nc2ccc(C)c(S(=O)(=O)N(C)C)c2)s1` was tested, and the inhibition was -0.69% (inactive).
In the case of `COc1ccc(OC)c(NC(=O)C2(C)CCN2C(=O)Cc2ccccc2)c1` (stereo unspecified), the inhibition was -0.17% (inactive).
For `O=C(NCc1cc(C(F)(F)F)cc(C(F)(F)F)c1)C1CC(c2cccc(F)c2)=NO1` (stereo unspecified), the inhibition was -0.13% (inactive).
With `Cc1cccc(N=Nc2c(O)[nH]c3ccc(F)cc23)c1` the inhibition was 0.2% (inactive).
In the case of `Cc1cc(C)cc(NC(=O)NCc2ccccn2)c1`, the inhibition was -0.48% (inactive).
In the case of `CCCS(=O)(=O)NC(=O)C1(C)CCCN(C(=O)c2ccnc(Cl)c2)C1` (stereo unspecified), the inhibition was -0.05% (inactive).
`Clc1ccc(-c2cc(C3CCNCC3)[nH]n2)c(Cl)c1` was tested, and the inhibition was 39.1% (active).
With `CC(=O)Nc1ccc(NC(=S)NC(=O)c2ccc([N+](=O)[O-])c(C)c2)cc1` the inhibition was -0.17% (inactive).
With `CCOc1cc(NC(=S)NCCCN(C)C)c(OCC)cc1NC(=O)C1CC1` the inhibition was -0.32% (inactive).
For `O=C(NNS(=O)(=O)c1ccc(F)cc1)C1CCCCC1`, the inhibition was -0.24% (inactive).
`O=C(N[C@H]1CC[C@H](CC(=O)N2CCCCC2)O[C@@H]1CO)c1cccc(F)c1` was tested, and the inhibition was -0.31% (inactive).
With `C[C@@H]1CN([C@H](C)CO)C(=O)CCCn2cc(nn2)CO[C@H]1CN(C)S(C)(=O)=O` the inhibition was -1.67% (inactive).
In the case of `O=C(COC(=O)c1ncc(Cl)c(Cl)c1Cl)NNC(=O)c1ccccc1`, the inhibition was -0.19% (inactive).
With `CCOc1ccc(NC(=O)CC(Cc2ccc(Cl)cc2)C(=O)O)cc1` (stereo unspecified) the inhibition was -0.95% (inactive).
With `O=C(CCC1CCCCC1)Nc1cc(C(F)(F)F)ccc1N1CCOCC1` the inhibition was 0.04% (inactive).
For `CC(C)C1C2=C(CC(C)(C)CC2=O)ON1c1ccccc1` (stereo unspecified), the inhibition was 0.41% (inactive).
In the case of `Nc1ccccc1Sc1cc(Cl)nnc1Cl`, the inhibition was 1.75% (inactive).
In the case of `CC1(C(=O)NS(=O)(=O)c2ccccc2)CCN1C(=O)C1CCCCC1` (stereo unspecified), the inhibition was -0.08% (inactive).
With `CCO[C@@H]1OC(C(=O)NCc2nc3ccccc3[nH]2)=C[C@H](C2CCCCC2)[C@H]1CCCO` the inhibition was 15.3% (active).
In the case of `Cc1nn(Cc2ccccc2)c(C)c1C(=O)NCCCN1CCCC1=O`, the inhibition was -0.02% (inactive).
With `COc1ccc(CCOC(=O)CNC(=O)c2ccc(Cl)cc2Cl)cc1` the inhibition was 0.12% (inactive).
In the case of `OC(c1ccc(Cl)c(F)c1)c1ncc(-c2ccccc2Cl)[nH]1` (stereo unspecified), the inhibition was 0.44% (inactive).
In the case of `O=C1c2ccccc2[C@@H]2C[C@@H](O)[C@H](Nc3ccccc3Cl)CCN12`, the inhibition was -0.62% (inactive).
For `Cn1nc(-c2ccc(Cl)cc2)c2cc(C(=O)NCc3ccco3)sc21`, the inhibition was 2.08% (inactive).
In the case of `CC(=O)Nc1cc(-c2cccc(CO)c2)cn2c(-c3cccc(C(F)(F)F)c3)cnc12`, the inhibition was -0.15% (inactive).
With `COc1ccccc1OCC(=O)Nc1c2c(nn1-c1ccc(F)cc1)CS(=O)(=O)C2` the inhibition was 0.18% (inactive).
In the case of `C[C@H](O)[C@@H]1C(=O)N2CCc3c([nH]c4ccccc34)[C@@H]2C[C@@H]1N(C)C(=O)Nc1ccc(F)cc1`, the inhibition was 1.97% (inactive).
With `OCC1(CCc2ccccc2)CCN(Cc2ccc3nsnc3c2)CC1` the inhibition was 0.28% (inactive).
For `Clc1ccc(-c2cc(-c3ccccn3)on2)c(Cl)c1`, the inhibition was 0.55% (inactive).
With `CNC[C@@H]1Oc2c(NS(C)(=O)=O)cccc2C(=O)N([C@@H](C)CO)C[C@H]1C` the inhibition was -0.2% (inactive).
`O=C(OCc1nc2ccccc2[nH]1)C1CCCCC1` was tested, and the inhibition was 14.4% (active).
In the case of `Cc1ccc(S(=O)(=O)c2c[nH]c3ccc(Cl)cc3c2=O)cc1`, the inhibition was 40.4% (active).
With `CCCNC(=O)C1(C)CCN(C(=O)c2ccc(F)cc2Cl)C1` (stereo unspecified) the inhibition was -0.42% (inactive).
For `OCCC1CN(Cc2cccn2-c2nccs2)CCN1CCc1ccccc1` (stereo unspecified), the inhibition was -0.69% (inactive).
`CC(C)(C)n1cnnc1Sc1ccc([N+](=O)[O-])cn1` was tested, and the inhibition was -0.07% (inactive).
With `O=C(CSc1nnc(-c2c[nH]c3ccccc23)o1)c1ccccc1` the inhibition was 0.1% (inactive).
`CCOc1ncccc1C(=O)N(C)CC(=O)Nc1ccc(F)cc1` was tested, and the inhibition was -0.63% (inactive).
For `O=C(O)c1ccc(NS(=O)(=O)c2ccc3c(c2)C(=O)c2cc(S(=O)(=O)Nc4ccc(C(=O)O)cc4)ccc2-3)cc1`, the inhibition was 5.69% (active).
`CCN(CC(=O)NCCc1ccccc1)S(=O)(=O)c1ccccc1` was tested, and the inhibition was 1.61% (inactive).
For `NS(=O)(=O)c1ccc(CCNC(=O)Nc2ccc(Cl)cc2)cc1`, the inhibition was 26.5% (active).
In the case of `O=C(Cn1c(-c2cscn2)nc2ccccc21)Nc1ccc(Cl)cc1`, the inhibition was 4.33% (inactive).
With `Cc1cc(C(=O)NNC(=O)c2cccc(S(=O)(=O)N3CCOCC3)c2)c2ccccc2n1` the inhibition was -0.24% (inactive).
In the case of `C=CCNC(=S)N/N=C/c1ccc(C)s1`, the inhibition was -0.64% (inactive).
With `CCOc1ccc2c(c1)c(=O)c(S(=O)(=O)c1ccc(C)cc1)cn2CC` the inhibition was -0.11% (inactive).
In the case of `COC(=O)CN1C(=O)[C@H]2[C@@H](/C=C/c3ccccc3)N3C(=O)CN(CC4CC4)C(=O)[C@@]3(Cc3ccccc3)[C@H]2C1=O`, the inhibition was -0.4% (inactive).
`CN(C(=O)CSc1nnc(-c2c[nH]c3ccccc23)o1)C1CCS(=O)(=O)C1` (stereo unspecified) was tested, and the inhibition was 8.69% (active).
`CCN(CC)S(=O)(=O)c1ccc2nc(COC(=O)c3n[nH]c4ccccc34)[nH]c2c1` was tested, and the inhibition was -0.9% (inactive).
For `CCOC(=O)CSc1nc2ccc(C)cc2n2cnnc12`, the inhibition was -0.42% (inactive).
For `Cn1c(NN)nc2sc3c(c2c1=O)CCC3`, the inhibition was -0.59% (inactive).
`N#CC(C(=O)c1ccc(S(=O)(=O)N2CCCCCC2)cc1)c1nc2ccccc2[nH]1` (stereo unspecified) was tested, and the inhibition was -0.41% (inactive).
`C/C(=C\C(=O)c1ccccc1)Nc1cccc(O)c1` was tested, and the inhibition was 0.01% (inactive).
For `COC(=O)/C(=C\Nc1ccccc1)NC(=O)c1ccc(Cl)cc1Cl`, the inhibition was 43% (active).
